For eight molecules, Activity, Cytotoxicity and Rate of reduction results are on record in ChEMBL document CHEMBL1132246, “Cross-linking and sequence-specific alkylation of DNA by aziridinylquinones. 3. Effects of alkyl substituents” (1999).

In test [1] the test system is Nucleic Acid. Nature of the test: Ability to produce interstrand cross-links in the plasmid DNA at 10 uM concentration. Type of test: functional. An outline of the steps:
(§1)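 Stocks were 10 mM in DMSO. DNA was ethanol-precipitated, denatured in 30% DMSO at 90 °C for 2 min and run on 0.8% agarose gels at 40 V for 16 h. Cross-linked versus single-stranded DNA was read by autoradiography.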

Test [2] relates to BE. The test is described as follows: In vitro cytotoxicity against BE cell line. Type of test: functional, Homo sapiens. In a few lines: (§2)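 Continuous-exposure MTT assay at 600 cells/well. HT29 (colon) and H460 (large-cell lung) express high DTD; H596 (lung) and BE (colon) lack detectable DTD activity. Absorbance was read at 540 and 640 nm after 5 days, and growth inhibition was plotted against concentration. Triplicates at each concentration, on at least two occasions.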

Test [3] has as its system NCI-H460. Nature of the test: In vitro cytotoxicity against H460 cell line. Type of test: functional, Homo sapiens. In a few lines:
as §2

In test [4] the test system is NCI-H596. Nature of the test: In vitro cytotoxicity against H596 cell line. Type of test: functional, Homo sapiens. An outline of the steps: as §2
Test [5] in a line: Rate of reduction by human BE cell extract. Type of test: functional. An outline of the steps: (§3)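 Extract from 2 × 10⁷ BE cells in 2 mL PBS, sonicated and centrifuged to remove debris. Quinone at 100 µM in PBS with acetylated cytochrome c (100 µM) and NADPH (200 µM). Reduction was followed through cytochrome c reduction.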
Test [6] concerns Nucleic Acid. The test is described as follows: Ability to produce interstrand cross-links in the plasmid DNA at 100 uM concentration. Type of test: functional. In a few lines: as §1
Test [7] deals with NAD(P)H dehydrogenase [quinone] 1 (Homo sapiens) (UniProt P15559). The test is described as follows: Rate of reduction by human recombinant DTD. Type of test: functional. An outline of the steps: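 Human recombinant DTD (specific activity 653 µmol/min/mg protein) with quinone at 50 µM in 50 mM Tris-HCl, pH 7.4. Reduction was followed through the coupled reduction of 70 µM cytochrome c.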
NAD(P)H dehydrogenase [quinone] 1 (Homo sapiens), sequence (P15559 whole entry): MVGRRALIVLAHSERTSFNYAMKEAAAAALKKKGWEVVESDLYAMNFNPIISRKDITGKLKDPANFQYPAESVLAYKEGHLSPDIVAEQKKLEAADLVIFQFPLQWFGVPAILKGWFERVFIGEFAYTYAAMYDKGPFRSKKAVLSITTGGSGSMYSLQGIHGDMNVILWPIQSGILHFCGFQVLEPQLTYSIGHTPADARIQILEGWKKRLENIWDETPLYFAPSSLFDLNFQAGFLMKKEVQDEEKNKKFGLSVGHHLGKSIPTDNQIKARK

Test [8] relates to HT-29. Nature of the test: In vitro cytotoxicity against HT-29 cell line. Type of test: functional, Homo sapiens. An outline of the steps: as §2
For test [9], the system named is BE. Nature of the test: Rate of reduction by human BE cell extract; Not Detected. Type of test: functional, cell-based. An outline of the steps:
as §3

On to `CCC1=C(N2CC2)C(=O)C(C)=C(N2CC2)C1=O`, for which the Activity in test [1] was determined as 69%; in test [6], 100%. Moreover, the Cytotoxicity was 84 nM in test [2], 1.6 nM in test [3], 98.5 nM in [4] and 3.9 nM in test [8]. For the same molecule, the Rate of reduction is 4 nM/min/mg in test [5] and 12.5 µM/min/mg in test [7].
In the case of `CC1=C(N2CC2)C(=O)C(C(C)C)=C(N2CC2)C1=O`, the Activity in [1] came out at 28.1%; in [6], 87.8%. For the same molecule, the Cytotoxicity in test [2] amounted to 1300 nM; in [3], 3.6 nM; in [4], 1230 nM; in [8], 33 nM. In addition, the Rate of reduction in test [5] is 1.1 nM/min/mg; in test [7] it was 2.7 µM/min/mg.
On to `CC1=C(N2CC2)C(=O)C(C)=C(N2CC2)C1=O`, for which the Activity in [1] stood at 79.8%; in test [6], 100%. Further, the Cytotoxicity turned out to be 25.9 nM in test [2], 0.77 nM in test [3], 48.8 nM in [4] and 3.4 nM in [8]. In addition, the Rate of reduction in test [5] was determined as 9.2 nM/min/mg; in test [7] it was 21 µM/min/mg.
With `CCCC1=C(N2CC2)C(=O)C(CCC)=C(N2CC2)C1=O`, the figures for the Activity in [1] and in test [6] were 16.4% and 95.6%, respectively. The Cytotoxicity in test [2] came to 590 nM; in test [3], 20.1 nM; in test [4], 1290 nM; in test [8], 58.2 nM. The Rate of reduction turned out to be 1.7 nM/min/mg in test [5] and 1 µM/min/mg in test [7].
In the case of `CC(C)C1=C(N2CC2)C(=O)C(C(C)C)=C(N2CC2)C1=O`, the Rate of reduction entry in test [9] was “Not detected”; in test [7], 0.22 µM/min/mg. Also, the Activity in [1] and in test [6] was 0% throughout. Moreover, the Cytotoxicity in test [2] is reported as 3130 nM; in test [3], 170 nM; in test [4] it was 2620 nM; in test [8], 2740 nM.
In the case of `CCC1=C(N2CC2)C(=O)C(CC)=C(N2CC2)C1=O`, the Activity is 60.9% in [1] and 100% in test [6]. For the same molecule, the Cytotoxicity in test [2] is listed as 290 nM; in [3], 4.1 nM; in test [4] it was 1160 nM; in [8], 21.8 nM. In addition, the Rate of reduction in [5] was 2.3 nM/min/mg; in test [7], 3 µM/min/mg.
Regarding `CCCC1=C(N2CC2)C(=O)C(C)=C(N2CC2)C1=O`, the figures for the Activity in [1] and in test [6] were 58.4% and 100%, respectively. Also, the Cytotoxicity in test [2] stood at 67 nM; in [3], 3.3 nM; in test [4] it was 228 nM; in test [8] it was 5.5 nM. Further, the figures for the Rate of reduction in [5] and in [7] were 3.4 nM/min/mg and 7.9 µM/min/mg, respectively.
With `O=C1C=C(N2CC2)C(=O)C=C1N1CC1`, the Activity in test [1] and in test [6] was 100% in each case. Moreover, the Cytotoxicity in test [2] stood at 10.2 nM; in [3], 4.6 nM; in test [4], 12.9 nM; in test [8], 5.1 nM. Also, the results for the Rate of reduction in test [5] and in test [7] were 25.3 nM/min/mg and 35.6 µM/min/mg, respectively.
